From ChEMBL document CHEMBL1155540, “The discovery and SAR of indoline-3-carboxamides--a new series of 5-HT6 antagonists” (Bioorg Med Chem Lett, 2010) come the findings set out here.

In data set [1] the target is Voltage-gated inwardly rectifying potassium channel KCNH2 (Homo sapiens, UniProt Q12809). Put plainly: Displacement of [3H]dofetolide from human ERG channel in HEK293 cells. The class given is cell-based. The gist of the method:
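Affinity for cardiac K+ channel determined by displacement of tritiated dofetolide in membrane homogenate from HEK-293 cells expressing hERG channel; reported as pKi.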
For orientation: In a radioligand displacement assay an active substance lowers the binding of a labelled ligand.

Data set [2] can be described thus: Intrinsic clearance in human liver microsome measured per mg of protein. The note with it: liver microsomes. The class given is ADME.
Data set [3] in a line: Intrinsic clearance in rat liver microsome measured per mg of protein. Conditions: liver microsomes. Type of data set: ADME. (Liver microsomes are vesicles of endoplasmic reticulum, rich in cytochrome P450 enzymes.)
In data set [4] the test system is Hepatocyte. The data set is described as follows: Intrinsic clearance in human hepatocytes. The class given is ADME, cell-based, Liver.
The subject of data set [5] is Hepatocyte. The data set is described as follows: Intrinsic clearance in rat hepatocytes. The class given is ADME, cell-based, Liver.
Data set [6] is described as follows: Permeability from apical to basolateral side of the human Caco-2 membrane. The class given is ADME, cell-based. Conditions: read-out: permeability. (Caco-2 monolayers are a common model of the intestinal barrier.)
A short description of data set [7]: Permeability from basolateral to apical side of the human Caco-2 membrane. Conditions: read-out: permeability. Type of data set: ADME, cell-based.
Data set [8] can be described thus: Elimination half life in Wistar rat at 1 mg/kg, iv. Type of data set: ADME, organism-based. On the set-up: dose 1 mg/kg, route intravenous. The note with it: in vivo, read-out: beta t1/2 (converted). The gist of the method: (§1)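 Male Wistar rats dosed 1 mg/kg iv or 10 mg/kg po; vehicle 5% DMA / 95% saline. Plasma pharmacokinetic parameters derived and given as mean with SD.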

The nature of data set [9]: Volume of distribution at steady state in Wistar rat at 1 mg/kg, iv. The class given is ADME, organism-based. The note with it: in vivo, read-out: Vdss. Set-up: dose 1 mg/kg, route intravenous. A digest of the protocol:
as §1

Data set [10] is described as follows: Clearance in Wistar rat at 1 mg/kg, iv. Type of data set: ADME, organism-based. Set-up: dose 1 mg/kg, route intravenous. The note with it: in vivo. A digest of the protocol:
as §1

The nature of data set [11]: Oral bioavailability in Wistar rat at 10 mg/kg. Type of data set: ADME, organism-based. The note with it: in vivo. The gist of the method:
as §1

Data set [12] can be described thus: Plasma protein binding in rat. Conditions: read-out: PPB (converted).
The species named for data set [13] is Homo sapiens. The data set is described as follows: Plasma protein binding in human. The note with it: read-out: PPB (converted).
Data set [14] concerns the target 5-hydroxytryptamine receptor 6 (Homo sapiens, UniProt P50406). The data set is described as follows: Displacement of [3H]LSD from human 5HT6 receptor expressed in CHO cells.

One may read the Ki as a measure of affinity in units of concentration, obtained from inhibition or displacement. A word on the microsomal CLint: it is a measure of how fast metabolising enzymes remove a compound, apart from limits set by blood flow. The low end stands for slow turnover, the high end for rapid turnover. Usually clearance stands for the rate of elimination divided by the concentration. One may read the bioavailability as the share of a dose that reaches the circulation, judged against a reference dose that is usually intravenous. Higher therefore signals much systemic uptake.

5-hydroxytryptamine receptor 6, sequence (P50406 whole entry): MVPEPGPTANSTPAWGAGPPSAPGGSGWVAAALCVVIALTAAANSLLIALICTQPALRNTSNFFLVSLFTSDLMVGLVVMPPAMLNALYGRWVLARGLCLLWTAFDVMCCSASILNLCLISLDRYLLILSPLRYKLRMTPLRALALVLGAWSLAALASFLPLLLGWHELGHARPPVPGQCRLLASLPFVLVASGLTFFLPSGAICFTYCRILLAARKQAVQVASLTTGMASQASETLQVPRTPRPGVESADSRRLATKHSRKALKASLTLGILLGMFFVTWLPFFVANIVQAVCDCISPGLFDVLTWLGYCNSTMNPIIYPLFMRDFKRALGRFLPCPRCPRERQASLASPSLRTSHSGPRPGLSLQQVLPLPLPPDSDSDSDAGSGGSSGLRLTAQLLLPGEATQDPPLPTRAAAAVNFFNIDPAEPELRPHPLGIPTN
Voltage-gated inwardly rectifying potassium channel KCNH2, sequence (Q12809 whole entry): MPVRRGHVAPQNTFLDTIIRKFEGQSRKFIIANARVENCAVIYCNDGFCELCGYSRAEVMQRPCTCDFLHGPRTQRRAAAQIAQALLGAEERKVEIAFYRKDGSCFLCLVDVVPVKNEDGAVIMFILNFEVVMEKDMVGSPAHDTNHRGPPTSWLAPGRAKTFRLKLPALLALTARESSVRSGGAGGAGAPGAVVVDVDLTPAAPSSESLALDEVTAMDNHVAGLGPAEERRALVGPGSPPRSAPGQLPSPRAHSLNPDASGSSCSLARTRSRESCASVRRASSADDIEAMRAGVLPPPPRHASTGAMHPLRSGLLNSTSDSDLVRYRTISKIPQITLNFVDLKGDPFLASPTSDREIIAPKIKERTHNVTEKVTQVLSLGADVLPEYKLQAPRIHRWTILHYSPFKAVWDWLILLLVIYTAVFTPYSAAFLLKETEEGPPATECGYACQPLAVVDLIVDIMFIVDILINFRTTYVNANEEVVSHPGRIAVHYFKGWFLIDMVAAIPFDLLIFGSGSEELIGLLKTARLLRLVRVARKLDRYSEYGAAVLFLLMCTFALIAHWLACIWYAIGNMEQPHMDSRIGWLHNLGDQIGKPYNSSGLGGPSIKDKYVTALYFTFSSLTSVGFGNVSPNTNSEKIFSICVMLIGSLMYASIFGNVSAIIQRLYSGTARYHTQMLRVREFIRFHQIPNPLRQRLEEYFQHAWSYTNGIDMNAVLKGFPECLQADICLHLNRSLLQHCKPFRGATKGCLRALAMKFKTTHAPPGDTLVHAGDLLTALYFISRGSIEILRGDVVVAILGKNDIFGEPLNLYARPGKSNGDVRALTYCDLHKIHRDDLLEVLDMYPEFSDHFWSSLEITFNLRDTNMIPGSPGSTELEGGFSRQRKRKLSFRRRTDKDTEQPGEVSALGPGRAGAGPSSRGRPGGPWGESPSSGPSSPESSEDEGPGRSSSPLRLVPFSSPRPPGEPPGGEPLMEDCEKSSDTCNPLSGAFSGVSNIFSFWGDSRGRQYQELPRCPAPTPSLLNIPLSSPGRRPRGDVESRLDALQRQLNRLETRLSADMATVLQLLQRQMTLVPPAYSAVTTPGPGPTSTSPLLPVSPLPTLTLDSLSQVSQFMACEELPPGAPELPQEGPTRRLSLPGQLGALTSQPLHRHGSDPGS

For `COc1ccc(S(=O)(=O)N2C[C@H](C(=O)N3CCCNCC3)c3ccccc32)c2ccccc12`, the Ki in data set [1] was 1260 nM. Also, the figures for the microsomal CLint in [2] and in [3] were 69 µL/min/mg and 105 µL/min/mg, respectively. Also, the CL is 7 µL/min in data set [4] and 11 µL/min in data set [5]. The Papp A→B in data set [6] was < 2.2 ×10⁻⁶ cm/s. In addition, the Papp B→A in data set [7] came out at 4.7 ×10⁻⁶ cm/s. In [8], the half-life was 1.9 h. Besides, the Vd in data set [9] stood at 1.9 L/kg. In data set [10], this compound yielded a clearance of 16.5 mL/min/kg. Moreover, the bioavailability in data set [11] stood at 23.5%. Also, the fraction unbound in data set [12] was 0.029; in data set [13] it was 0.006.

Regarding `COc1ccc(S(=O)(=O)N2CC(C(=O)NCCCn3ccnc3)c3ccccc32)c2ccccc12` (racemic), the Ki in [14] is 79.4 nM.

As for `CN1CCC(N(C)C(=O)C2CN(S(=O)(=O)c3cccc4c(Cl)cccc34)c3ccccc32)CC1` (racemic), the Ki in data set [14] is 5.01 nM. This Ki is about 16-fold lower than that of the compound before.

In turn, `CN1CCC(N(C)C(=O)C2CN(S(=O)(=O)c3cccc4ccccc34)c3ccccc32)CC1` (racemic) gave an inhibition constant Ki in data set [14] of 31.6 nM.

Regarding `COc1ccc(S(=O)(=O)N2CC(C(=O)NC3CC4CCC(C3)N4C)c3ccccc32)c2ccccc12` (racemic), the Ki in data set [14] was 31.6 nM.

As for `CN1CCC(N(C)C(=O)C2CN(S(=O)(=O)c3cccc4nsnc34)c3ccccc32)CC1` (racemic), the Ki in data set [14] was 126 nM.

As to `Cc1c(S(=O)(=O)N2CC(C(=O)N(C)C3CCN(C)CC3)c3ccccc32)sc2ccc(Cl)cc12` (racemic), the Ki in [14] was 63.1 nM.

For the compound `CN1CCC(N(C)C(=O)C2CN(S(=O)(=O)c3cccs3)c3ccccc32)CC1` (racemic), the Ki in data set [14] is 316 nM.

The compound `CN1CCC(N(C)C(=O)C2CN(S(=O)(=O)c3ccccc3)c3ccccc32)CC1` (racemic) had a Ki in data set [14] of 316 nM. In other words, the sub-micromolar range.

Consider `COc1ccc(S(=O)(=O)N2CC(C(=O)N(C)C3CCN(C)CC3)c3ccccc32)c2ccccc12` (racemic), for which the Ki in data set [14] is 7.94 nM.

In data set [14], `COc1ccc(S(=O)(=O)N2CC(C(=O)NCCCN3CCOCC3)c3ccccc32)c2ccccc12` (racemic) showed a Ki of 31.6 nM.

`CN1CCC(N(C)C(=O)C2CN(S(=O)(=O)c3cccc(C(F)(F)F)c3)c3ccccc32)CC1` (racemic) had an inhibitory constant (Ki) in data set [14] of 25.1 nM.

In [14], `COc1ccc(S(=O)(=O)N2CC(C(=O)N(C)C3CCN(C)CC3)c3ccccc32)c(C)c1C` (racemic) had a Ki of 100 nM.

Regarding `CN1CCC(N(C)C(=O)C2CN(S(=O)(=O)c3ccc(C(F)(F)F)cc3)c3ccccc32)CC1` (racemic), in data set [14], the affinity, expressed as Ki, was 25.1 nM.

As to `COc1cc(C)c(S(=O)(=O)N2CC(C(=O)N(C)C3CCN(C)CC3)c3ccccc32)c(C)c1C` (racemic), the Ki in [14] is 100 nM.

As for `COc1ccc(S(=O)(=O)N2CC(C(=O)N3CCCNCC3)c3ccccc32)c2ccccc12` (racemic), the Ki in data set [14] was 1.26 nM.

Regarding `CCN(CC)CCNC(=O)C1CN(S(=O)(=O)c2ccc(OC)c3ccccc23)c2ccccc21` (racemic), in data set [14], the inhibitory constant (Ki) was 20 nM.

`CCN(CC)CCCNC(=O)C1CN(S(=O)(=O)c2ccc(OC)c3ccccc23)c2ccccc21` (racemic): the Ki in data set [14] was 79.4 nM.

As to `CN1CCC(N(C)C(=O)C2CN(S(=O)(=O)c3ccc(-c4ccccc4)cc3)c3ccccc32)CC1` (racemic), in [14], the inhibitory constant (Ki) is 126 nM.

Regarding `CN1CCC(N(C)C(=O)C2CN(S(=O)(=O)c3cccc(-c4ccccc4)c3)c3ccccc32)CC1` (racemic), the inhibition constant (Ki) in data set [14] was 31.6 nM.

Consider `COc1cccc(N2CCN(C(=O)C3CN(S(=O)(=O)c4ccc(OC)c5ccccc45)c4ccccc43)CC2)c1` (racemic), for which the affinity in [14], expressed as Ki, was 63.1 nM. This Ki lies about 2-fold higher than the previous one.

In data set [14], `CN1CCC(N(C)C(=O)C2CN(S(=O)(=O)c3ccc4ccccc4c3)c3ccccc32)CC1` (racemic) gave a Ki of 25.1 nM.

Turning to `CN1CCC(N(C)C(=O)C2CN(S(=O)(=O)c3ccc4c(c3)OCCO4)c3ccccc32)CC1` (racemic), the Ki in data set [14] was 50.1 nM.

With `Cc1cnc2c(S(=O)(=O)N3CC(C(=O)N(C)C4CCN(C)CC4)c4ccccc43)cccc2c1` (racemic), the affinity in data set [14], expressed as Ki, was 316 nM.

On to `COc1ccc(S(=O)(=O)N2CC(C(=O)N3CC(N)C3)c3ccccc32)c2ccccc12` (racemic), for which the Ki in data set [14] is 158 nM.

The compound `COc1ccc(S(=O)(=O)N2CC(C(=O)N3CC(CN)C3)c3ccccc32)c2ccccc12` (racemic) gave a Ki in data set [14] of 79.4 nM.

In data set [14], `COc1ccc(S(=O)(=O)N2CC(C(=O)N3CCNCC3)c3ccccc32)c2ccccc12` (racemic) had an inhibition constant (Ki) of 7.94 nM.

For the compound `COc1ccc(S(=O)(=O)N2CC(C(=O)NC3CCN(C)CC3)c3ccccc32)c2ccccc12` (racemic), the Ki in data set [14] is 25.1 nM. This Ki is about 3.2-fold higher than that of the compound before.

In turn, `COc1ccc(S(=O)(=O)N2CC(C(=O)NC3CCN(Cc4ccccc4)CC3)c3ccccc32)c2ccccc12` (racemic) gave an inhibition constant (Ki) in data set [14] of 50.1 nM.

For the compound `CN1CCC(N(C)C(=O)C2CN(S(=O)(=O)c3ccc(OC(F)(F)F)cc3)c3ccccc32)CC1` (racemic), in data set [14], the affinity, expressed as Ki, was 20 nM.
